Test results reported in the EternaBench riboswitch data.

System: MS2 coat protein
Assay: apparent Kd, MS2 coat protein; higher = weaker binding; RNA-MaP array; FMN 200 µM where present
Procedure, shortened: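 Green signal was scaled to red-channel RNA signal and control-cluster median Fmax, and the apparent Kd was taken as the median of filtered per-cluster binding-curve fits. The binding series used SNAP-549-labelled MS2 coat protein from 0.7 or 1.5 nM, doubling to 3 µM, on designs transcribed by stalled E. coli RNA polymerase on Illumina sequencing-chip clusters. Each series ran without and then with constant ligand in 100 mM Tris-HCl pH 7.5, 80 mM KCl, 4 mM MgCl2, BSA, DTT, yeast tRNA and Tween-20.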

[1] = designed as: ON switch for flavin mononucleotide, no ligand
[2] = ligand present: flavin mononucleotide, designed as: ON switch for flavin mononucleotide
[3] = designed as: OFF switch for flavin mononucleotide, no ligand
[4] = ligand present: flavin mononucleotide, designed as: OFF switch for flavin mononucleotide

Sequence	apparent Kd [1] [nM]	apparent Kd [2] [nM]	apparent Kd [3] [nM]	apparent Kd [4] [nM]
CGAAAACCACAGAAGGCCCGGGACAUGAGGAUCACCCAUGUAGAAAGUGGGAGGAUAUGUGUACGCGGCGUGCUGACCUCGUGA	232	27.4		
CGAAGUCCGUAGAAGGGUGACAUGAGGAUCACCCAUGUGCGAGCGGAUGGAGUCAGCGGCUCGCCACAGGAUAUACGGAGCACG	30.6	65.3		
CGACAGCACACAGGAUAUCCUCGACUUUGUCGAGGAGAAGGGUGUAAACAUGAGGAUCACCCAUGUAUGCUGUCGAAAUUUAAU	308	30.7		
CGAGGAGGAGUGAGGAUAUCGUGUUCGAAAGAACGUGAGAAGGCACAUGAGGAUCACCCAUGUGAUACUUUUCG			13.6	28.8
CGAGUCGGUUGCCCUGCAGUACAUGAGGAUCACCCAUGUCGGAGAAGGUGCACAAAGGAAUCGGGCAAGGAUAUCCGGCGUGAA			8.21	7.98
CGAGUGUAAGGAUAUUCGGCGCCAGGGAACGACCUGGCGUAGAAGAAGGUACAUGAGGAUCACCCAUGUGGUUA			178	18.6
CGAGUGUGAGGAUAUCCAGCCGGUGGGAUUACGUCGACGCUGGAGAAGGCACAUGAGGAUCACCCAUGUGGACA			111	234
CGAUAACAUAGUUAUCAGUAACGGACAUGAGGAUCACCCAUGUAGGAUAUGUUACUCAACGAGUAACAGAAGGACAUGAGUCUU			19.2	91.2
CGAUAGGACAGAGGAUAUACACAUGAGGAUCACCCAUGUAAUUACAAUUCUUAAGAUUCAAACAUGUAGAAGGCUGUCCUAUCG			35.9	13.1
CGAUAUACGAUGGACGGAAACGUACAUGAGGAUCACCCAUGUAGAAGGCGAUCCGCAACGCGGAUUGAGGAUAUAUACCACACA			23.8	23.3
CGAUCUUCAGUCAGGAUAUGCUGGCACGAAGAGUUGUAGAAGGGACAUGAGGAUCACCCAUGUCGGACGUUGUA			19	17.4
CGAUGACAAAGUCAUCGAUAACGAACAUGAGGAUCACCCAUGUAGGAUAUGCUACUCAAAGAGUAGCAGAAGGACAUGUGUCUU			31.7	154
CGAUGACACAGUCAUCCAAUACGAACAUGAGGAUCACCCAUGUAGGAUAUGCUACUCAAAGAGUAGCAGAAGGACAUGUGCCUU			38.4	159
CGAUGUUAUGUCAGGAUAUACAUUGCGAAAGCAAUGUAGAAGGGACAUGAGGAUCACCCAUGUCCUAACCAUCG			13.1	17.1
CGCAACUCAGAUCUGUUAAACAUGAGGAUCACCCAUGUAUUGAGAAGGAGGAAGAAGAGAGAUUCCUAGGAUAUCAGAGUUGCG			6.62	6.98
CGCAACUUUUCUCAUGUAAACAUGAGGAUCACCCAUGUAAUGAGAAGGAGGAGGAAGAGAGAAUCCUAGGAUAUCAGAGUUGCG			7.12	6.01
CGCAAGUAUACAUGAGGAUCACCCAUGUCAGAAAGGGUAAUCAGAAGGUACUAUUAGAGAAAGAGUAAGGAUAUGAAAUUUGCG	747	125		
CGCACUGAUAGAGGAUAUGUUUUACAUGAGGAUCACCCAUGUGUACAAGGAUUAAUAUAUAAGUAACAGAAGGCUAUUUGUGCG			6.55	5.85
CGCAUCUCCUCAAUUCCUUCACAUGAGGAUCACCCAUGUAGGGAGGAUAUGCAAGCCUAUUGGCGGCAGAAGGCCCUGCAAUGG			72.9	67.4
CGCAUGCGUAGUAUUAGUUGCUGACAGGAUAUGACAUGAGGAUCACCCAUGUGAAUUAAGAAGAGUCAGAAGGGUCACGUUGCG			11.6	10.6
CGCCGACAUGAGGAUCACCCAUGUCACAUCUGGUCAGGAUAUGGUAUGAUUUGGCUAUUGCCAGAAGGGACCUCAG	48.9	28		
CGCCUCAGUUCAGGAUAUGUAUGGGUCUAACGAACAGAAGGGAACAUGAGGAUCACCCAUGUAAAUAGGGCCAAAGGCUAGAUC			41.7	175
CGCCUGGGAGGAUAUCCAAUAUAUGACAUGAGGAUCACCCAUGUUUCCACUCGUACCUCCGGAGAAGGCCCUGCGU			22.2	23.5
